# Bioassay records: PubChem, Sanford-Burnham Center for Chemical Genomics
# Apaf1 activ: activates human Apaf-1 apoptosome. O14727. Apaf-1 apoptosome caspase-3 activation, DEVD-Rh110 fluorescence; active compounds read low. AID 489031. activity change, negative = activation, % at 20 µM. actives 0.31% (n = 330,000);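 active = activity change at or below -40% at 20 µM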
#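 system = biochemical Apaf-1 apoptosome reconstitution | buffer or medium = 20 mM HEPES pH 7.5 with CHAPS, BSA | also added = dATP and cytochrome c as apoptosome triggers, (Z-DEVD)2-Rh110 substrate | incubation = 30 min compound preincubation and 50 min reaction, both room temperature | measured by = fluorescence, 540 nm emission, 480 nm excitation | read-out basis = Caspase-3 cleavage activity downstream of Apaf-1 activation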
# Rh110 interf act: interferes with Rh110 fluorescence, flagging false Apaf-1 activators; shares compounds with Apaf1 activ; Rh110 fluorescence interference, quenched caspase reaction, Ex480/Em540; fluorescence interference (activity change), % at 20 µM, hits read low; 980 tested, under 10 active; AID 504616;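 active = mean activity change at or below -40% when tested at 20 µM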
# Apaf-1 act conf: Apaf-1 (human) activation, single-dose confirmed. reconstituted apoptosome caspase-3 activity, DEVD-Rh110 fluorescence; active compounds read low. actives 5% (n = 980). activity change, negative = activation, % at 20 µM. shares compounds with Apaf1 activ. AID 504617;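 active = mean activity change at or below -40%, meaning activation of 40% or more, at 20 µM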
# Starred values were filed as active, the others as inactive; nt = no result given. Only a sample is shown.
SMILES,Apaf1 activ,Rh110 interf act,Apaf-1 act conf
CCn1cc(C(=O)NCCCOC)c(=O)c2cc(S(=O)(=O)N(C)C)ccc21,-303*,-5,8
c1ccc(CN(CC2=NCCN2)c2ccccc2)cc1,-4,nt,nt
O=C(O)CCN1C(=O)/C(=C2\C(=O)N(Cc3ccccc3Cl)c3ccccc32)SC1=S,-121*,-1,-31
CCOC(=O)c1c(-c2ccc(OC)cc2)oc2cc(Br)c(O)cc12,-62*,-1,-28
CC(C)=C1C2C=CC1C1C(=O)N(c3ccc4c(c3)OCO4)C(=O)C21 (stereo not given),-71*,1,10
CCCCCc1cc(=O)oc2c(C(CCN3CCCC3)c3cc(OC)c(OC)c(OC)c3)c(OC)cc(OC)c12 (stereo not given),50,nt,nt
COc1ccccc1NC1=C(N2CCCCC2)C(=O)c2ccccc2C1=O,95,nt,nt
O=C(Nc1ccc(N2CCCC2)cc1)C(Cl)c1ccccc1 (stereo not given),65,nt,nt
CCCN(C(=O)COC(=O)C12CCC(=O)N1c1ccccc1S2)c1c(N)n(Cc2ccccc2)c(=O)[nH]c1=O (stereo not given),-50*,4,14
O=C(Cn1c(-c2ccccn2)nc2ccccc21)N/N=C/c1ccccn1,-44*,0,10
N#Cc1c(N2CCCC2)nc(N)c2c(N)nc(N3CCCC3)cc12,98,nt,nt
COC(=O)C1=C(C)N(Cc2ccccc2)C(=NCCc2ccccn2)N[C@H]1c1cccc(C(F)(F)F)c1,48,nt,nt
O=C(CCC1CCCCC1)NCCN1C2=NC[C@@H](Cc3ccccc3)N2C[C@H]1Cc1ccc(O)cc1,45,nt,nt
O=C(CO/N=C/c1ccc(OC(F)F)cc1)NC1CCCC1,-453*,2,11
O=C(Nc1ccccc1O)c1ccc2c(c1)C(=O)N(Cc1ccco1)C2=O,-93*,-9,5
O=C1C(C2=C(O)c3ccccc3C2=O)=Nc2ccccc21,66,nt,nt
CCCCCn1c(NC(=O)c2ccco2)c(S(=O)(=O)c2ccc(C)cc2)c2nc3ccccc3nc21,63,nt,nt
COc1ccccc1N1CCN(C(=O)c2cc(C(C)(C)C)oc2C)CC1,-380*,4,7
O=C(N/N=C1\C/C(=N\NC(=O)c2ccncc2)c2ccccc21)c1ccncc1,93,nt,nt
COc1ccc(CN2CC(C(=O)NCc3cccc(OC)c3)CC2=O)cc1 (stereo not given),67,nt,nt
C=CC[C@@H](Cc1ccc(F)cc1)C(=O)OC[C@H]1CCCN1C(=O)[C@@H](CC=C)CC(=O)N[C@H](CO)Cc1ccccc1,41,nt,nt
O=C(O)CCC1c2cc3c4cc2OC2Oc5cc6c(cc51)C(CCC(=O)O)c1cc5c7cc1OC(O6)c1cc6cc(c1)Oc1cc(cc(C(=O)O)c1)Oc1cc8cc(c1)C(Oc1cc(c(cc1C5CCC(=O)O)C3CCC(=O)O)OC(O4)c1cc(cc(c1)Oc1cc(cc(C(=O)O)c1)O8)Oc1cc(cc(C(=O)O)c1)Oc1cc(cc2c1)Oc1cc(cc(C(=O)O)c1)O6)O7 (stereo not given),99,nt,nt
CC(C)(C)OC(=O)[C@H](Cc1ccccc1)NC(=O)c1nc[nH]c1C(=O)N[C@@H](CCCCN)C(=O)OC(C)(C)C,51,nt,nt
COc1ccccc1C(CNC(=O)CNC(=O)c1ccccc1Cl)N1CCCC1 (stereo not given),61,nt,nt
COc1ccc(-c2noc(-c3ccccc3C(=O)NCc3ccco3)n2)cc1OC,-324*,4,-4
SMILES,Apaf1 activ,Rh110 interf act,Apaf-1 act conf
O=C(NCc1nnc(SCC(=O)N2CCCCCC2)o1)c1ccccc1F,-251*,8,13
CC1(OC(=O)c2ccc(Cl)nc2)C(=O)C=C2C=C3CCCN3C=C2C1=O (stereo not given),44,nt,nt
Cc1[nH]n(-c2ccccc2)c(=O)c1C(C[N+](=O)[O-])c1ccc(F)cc1 (stereo not given),94,nt,nt
CC1(C(=O)NCc2ccccn2)C=CCN1C(=O)c1ccccc1 (stereo not given),-273*,6,-4
Cc1ccc(-n2ccnc2SCC(=O)O)c(C)c1,-478*,-3,13
CC(=O)c1ccc(NC(=S)Nc2cccc3ccccc23)cc1,45,nt,nt
N#CC1(NC(=O)COC(=O)c2cc(O)c3ccccc3c2O)CCCCC1,73,nt,nt
O=C(c1ccc(-c2ccccc2Cl)o1)N1CCCC(C(F)(F)F)C1 (stereo not given),41,nt,nt
CN(C)c1ccc2nc3ccc(=[N+](C)C)cc-3sc2c1,64,nt,nt
CN(C)CCCNC(=O)C[C@H]1C[C@H](C(=O)N2CCCCC2)[C@@]2(C)c3[nH]c4cc(-c5ccco5)ccc4c3CCN2C1=O,42,nt,nt
COc1cccc(OC)c1-c1nn2c(-c3cc(-c4ccccc4)n[nH]3)nnc2s1,53,nt,nt
CCN1/C(=C/c2ccc3cc(C)ccc3[n+]2CC)Sc2cc(C)c(C)cc21,64,nt,nt
Cc1cccc(NC(=O)CN2CCN(C(=O)c3oc4c(Cl)cccc4c3C)CC2)c1C,70,nt,nt
C/C=C(\C)C(=O)NCCN1C2=NC[C@@H](Cc3ccccc3)N2C[C@@H]1Cc1ccc(OC)cc1,40,nt,nt
CCOC(=O)c1c(C)oc2c1C(=O)c1ccccc1C2=O,69,nt,nt
COc1c(Cl)cc(Cl)cc1C(=O)Nc1ccccc1N1CCN(C(C)=O)CC1,-325*,-2,12
CC(C)CCn1c(CN2CCOCC2)nc2c1c(=O)n(C)c(=O)n2C,-44*,9,12
CC1=NN(c2ccc(S(=O)(=O)O)cc2C)C(=O)C1,51,nt,nt
CC(=O)C1=C(O)C(=O)N(CCc2c[nH]c3ccccc23)C1c1ccco1 (stereo not given),43,nt,nt
COCCn1c(N)c(C(=O)NCC2CCCO2)c2nc3ccccc3nc21 (stereo not given),75,nt,nt
O=C(COc1ccc2c3c(c(=O)oc2c1)CCC3)N1CCN(c2ccc(F)cc2)CC1,42,nt,nt
CC12CCC(=O)N1C(C(=O)Nc1ccccc1N1CCCCC1)CS2 (stereo not given),48,nt,nt
Cc1c(C(=O)c2ccc(F)cc2F)c2ccccn2c1CCC#N,63,nt,nt
CNC[C@@H]1Oc2ccc(NS(=O)(=O)c3ccc(Cl)cc3)cc2C(=O)N([C@H](C)CO)C[C@@H]1C,45,nt,nt
COCc1ccc(CN2CCC(C(=O)Nc3cccc(-c4cccc(Cl)c4)c3)CC2)o1,49,nt,nt
SMILES,Apaf1 activ,Rh110 interf act,Apaf-1 act conf
COC(=O)C1=C(C)N(Cc2ccccc2)C(=NCCc2c[nH]c3ccccc23)N[C@H]1c1ccccc1,69,nt,nt
O=C(CN(Cc1cccs1)C(=O)CNS(=O)(=O)c1ccc(Cl)cc1)NCC1CCCO1 (stereo not given),-292*,1,9
CC/C(=C(\c1ccccc1)c1ccc(OCCN(C)C)cc1)c1ccccc1,69,nt,nt
CCOC(=O)Cc1csc(N/C(=N/S(=O)(=O)c2ccc(Cl)cc2)c2ccccc2)n1,63,nt,nt
O=C1C=C(Nc2ccccc2O)c2ccccc2C1=O,96,nt,nt
Cc1ccc(S(=O)(=O)N(C)c2ccccc2C(=O)NC2CCCC2)cc1,-59*,4,14
CCOC(=O)C1CCN(C2=C(NS(=O)(=O)c3ccc(Br)cc3)C(=O)c3ccccc3C2=O)CC1,68,nt,nt
Cc1ccc(-c2nc3ncccn3c2NC(=O)C2CC2)cc1,-52*,0,13
Cc1ccc2[nH]c3c(c2c1)CN(C(=O)CN1CCCc2ccccc21)CC3,78,nt,nt
Cc1cc(NC(=O)CCC(=O)N(CC(=O)NCC2CCCO2)Cc2ccc(F)cc2)no1 (stereo not given),-45*,-2,2
CCOc1ccc(NS(=O)(=O)c2ccc(C(=O)N(CC)CC(=O)NCc3cccs3)cc2)cc1,61,nt,nt
CCCCN=Cc1c(C)[nH]n(-c2ccccc2)c1=S,-80*,1,12
CCO[C@@H]1OC(C(=O)N2CCN(Cc3ccc4c(c3)OCO4)CC2)=C[C@H](c2ccc(C(F)(F)F)cc2)[C@H]1CCCO,42,nt,nt
O=C(O)c1ccc(NC2=C(n3nnc4ccccc43)C(=O)c3ccccc3C2=O)cc1,73,nt,nt
COc1ccc(C2CC(=O)N3CN(c4ccc(C)c(Cl)c4)CSC3=C2C#N)cc1 (stereo not given),47,nt,nt
